One data set has as its target T1, Aromatase (Homo sapiens, UniProt P11511).
T1 sequence (P11511 whole entry): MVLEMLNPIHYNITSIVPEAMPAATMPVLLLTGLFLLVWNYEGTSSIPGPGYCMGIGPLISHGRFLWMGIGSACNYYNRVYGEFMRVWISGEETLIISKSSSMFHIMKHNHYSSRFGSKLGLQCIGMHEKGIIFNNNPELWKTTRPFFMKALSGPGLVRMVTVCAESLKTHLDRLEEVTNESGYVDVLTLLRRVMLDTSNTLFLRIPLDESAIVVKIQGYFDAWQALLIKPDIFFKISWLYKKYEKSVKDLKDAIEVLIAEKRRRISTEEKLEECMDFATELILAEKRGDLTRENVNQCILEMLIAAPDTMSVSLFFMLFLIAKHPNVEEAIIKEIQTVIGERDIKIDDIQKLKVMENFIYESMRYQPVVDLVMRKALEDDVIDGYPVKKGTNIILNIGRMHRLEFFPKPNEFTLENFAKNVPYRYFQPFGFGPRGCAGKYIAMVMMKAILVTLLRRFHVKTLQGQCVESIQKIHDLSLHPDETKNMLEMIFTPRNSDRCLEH
Kind of data set: Inhibition of aromatase activity in human T47D cells after 24 hrs. It is filed as cell-based. The note with it: for inhibition (INH): human, 24 h. In a few lines: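 T47D cells in DMEM with 10% FBS, 10 µg/ml insulin and 1% penicillin-streptomycin. Plated at 1.2–1.8 × 10,000 cells/well. Treated 24 h with serial dilutions, then cellular aromatase activity measured and IC50 determined.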

Data set [1] deals with T47D. Briefly: Antiproliferative activity against human T47D cells after 48 hrs by SRB assay. The format is functional, cell-based. In a few lines: (§1)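 Cells grown in RPMI-1640 with 5% heat-inactivated FCS, 1 mmol L-1 L-glutamine and 50 µg/mL gentamicin at 37 °C, 5% CO2. Seeded at 1000–2000 cells/well, 24 h later exposed 48 h to 5, 12, 25 and 50 µmol L-1. Fixed with 10% TCA 1 h at 4 °C, stained with 0.4% SRB, dye dissolved in Tris-HCl, OD 564 nm. IC50 from Boltzmann sigmoidal nonlinear regression.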

Data set [2] concerns T47D. Briefly: Induction of apoptosis in human T47D cells assessed as increase in caspase-8 level by ELISA relative to control. The format is functional. In a few lines:
(§2)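 Caspase-8 and caspase-9 in T47D cells quantified with separate human ELISA kits, reported as ng/mL against untreated control cells.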
Background: An ELISA detects its analyte on a solid surface through an enzyme-linked reagent.

Data set [3] has as its system T47D. Briefly: Cell cycle arrest in human T47D cells by flow cytometry. It is filed as functional, cell-based. In a few lines: (§3)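 Cell cycle distribution by flow cytometry in T47D cells, treated cells versus untreated control, at 8.1 µM; percentage of cells in G1, S and G2/M phases recorded.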
For data set [4], the system named is T47D. Briefly: Cell cycle arrest in human T47D cells assessed as accumulation at G2/M phase at 8.1 uM by flow cytometry (reference value: 15.81%). The format is functional. In a few lines:
as §3

For data set [5], the system named is T47D. Briefly: Cell cycle arrest in human T47D cells assessed as accumulation at S phase at 8.1 uM by flow cytometry (reference value: 17.14%). It is filed as functional. In a few lines: as §3
(In flow cytometry, cells or beads pass a laser one at a time.)

Data set [6] deals with T47D. Briefly: Induction of apoptosis in human T47D cells assessed as increase in BAX expression level at IC50 by qRT-PCR analysis relative to control. The format is functional. Background: In qPCR the cycle at which signal appears reflects the starting amount.
In data set [7] the test system is T47D. Briefly: Induction of apoptosis in human T47D cells assessed as increase in Bax/Bcl2 ratio at IC50 by qRT-PCR analysis relative to control. The format is functional.
Data set [8] in a line: Cytotoxicity against human 184A1 cells after 48 hrs by SRB assay. The format is cell-based. The settings on record: 184A1, 48 h. In a few lines: as §1
Data set [9] relates to T47D. Kind of data set: Cell cycle arrest in human T47D cells assessed as accumulation at G1 phase at 8.1 uM by flow cytometry (reference value: 64.92%). The format is functional. In a few lines:
as §3

In data set [10] the test system is T47D. Briefly: Induction of apoptosis in human T47D cells assessed as increase in caspase-9 level by ELISA relative to control. It is filed as functional. In a few lines:
as §2

In data set [11] the test system is T47D. Kind of data set: Induction of apoptosis in human T47D cells (reference value: 2.13%). It is filed as functional.
The subject of data set [12] is T47D. Briefly: Induction of apoptosis in human T47D cells assessed as decrease in Bcl-XL expression level at IC50 by qRT-PCR analysis relative to control. The format is functional, cell-based.

Consider 22 molecules from ChEMBL document CHEMBL4033644, “Aromatase inhibitors and apoptotic inducers: Design, synthesis, anticancer activity and molecular modeling studies of novel phenothiazine derivatives carrying sulfonamide moiety as hybrid molecules” (Eur J Med Chem, 2017).

By IC50 is commonly meant the midpoint of a concentration-inhibition curve. Low readings indicate greater potency, high ones weaker potency. As for `COc1cc(NS(=O)(=O)c2ccc(N/C=C\C(=O)c3ccc4c(c3)Nc3ccccc3S4)cc2)nc(OC)n1`, at Aromatase, the “inhibition (INH)” value came to 44.94%. Further, half-maximal inhibition in the data set on T47D [1] (IC50) required 58.1 µM.

As to `O=C(/C=C\Nc1ccc(S(=O)(=O)Nc2ccnn2-c2ccccc2)cc1)c1ccc2c(c1)Nc1ccccc1S2`, in the data set on T47D [1], the IC50 came to 68.1 µM.

Take `O=C(/C=C\Nc1ccc(S(=O)(=O)c2ccc(N/C=C\C(=O)c3ccc4c(c3)Nc3ccccc3S4)cc2)cc1)c1ccc2c(c1)Nc1ccccc1S2`: the IC50 in the data set with T47D [1] was 46.4 µM.

`O=C(/C=C\Nc1ccc(S(=O)(=O)Nc2ccc3cn[nH]c3c2)cc1)c1ccc2c(c1)Nc1ccccc1S2` had an IC50 in the data set with T47D [1] of 91.1 µM.

For `O=C(/C=C\Nc1ccc(S(=O)(=O)Nc2nccs2)cc1)c1ccc2c(c1)Nc1ccccc1S2`, the values for the IC50 (against Aromatase; in data set [8]; in the data set with T47D [1]) were 5.67 µM, 391 µM and 8.1 µM, respectively. Further, the “inhibition (INH)” value against Aromatase came to 68.32%. The “fold change (FC)” value in the data set on T47D [2] was determined as 34; in the data set on T47D [6], 55000; with T47D [10], 8.9. Also, the Activity result with T47D [3] is “Dose-dependent effect”; in the data set on T47D [4] it was 56.3%; with T47D [5] it was 13.1%; with T47D [9], 7.4%; in the data set with T47D [11], 23.2%; in the data set on T47D [12], “Below limit of detection”. Besides, the Ratio in the data set on T47D [7] is 1e+08.

Take `N=C(N)NS(=O)(=O)c1ccc(N/C=C\C(=O)c2ccc3c(c2)Nc2ccccc2S3)cc1`: on Aromatase, the IC50 is 9.67 µM and the “inhibition (INH)” value was determined as 72.22%. The molecule also displayed an IC50 in the data set with T47D [1] of 23.7 µM.

On to `COc1ncnc(NS(=O)(=O)c2ccc(N/C=C\C(=O)c3ccc4c(c3)Nc3ccccc3S4)cc2)c1OC`, for which, in the data set with T47D [1], half-maximal inhibition (IC50) was put at 82.2 µM.

Molecule `COc1cnc(NS(=O)(=O)c2ccc(N/C=C\C(=O)c3ccc4c(c3)Nc3ccccc3S4)cc2)nc1` yielded an IC50 in the data set on T47D [1] of 83.2 µM.

With `Cc1cc(NS(=O)(=O)c2ccc(N/C=C\C(=O)c3ccc4c(c3)Nc3ccccc3S4)cc2)nc(C)n1`, the “inhibition (INH)” value against Aromatase came to 35.88%. The IC50 in the data set with T47D [1] worked out at 56.5 µM.

On to `O=C(/C=C\Nc1ccc(S(=O)(=O)Nc2cnc3ccccc3n2)cc1)c1ccc2c(c1)Nc1ccccc1S2`, for which, at Aromatase, the IC50 stood at 8.9 µM and the “inhibition (INH)” value was found to be 65.1%. In addition, inhibition in the data set on T47D [1] was half-maximal at 21.4 µM (IC50).

As for `Nc1ccc(S(=O)(=O)c2ccc(N/C=C\C(=O)c3ccc4c(c3)Nc3ccccc3S4)cc2)cc1`, the “inhibition (INH)” value against Aromatase came to 31.92%. Moreover, in the data set with T47D [1], half-maximal inhibition (IC50) was put at 54.9 µM.

`Cc1cc(NS(=O)(=O)c2ccc(N/C=C\C(=O)c3ccc4c(c3)Nc3ccccc3S4)cc2)on1`: the IC50 in the data set with T47D [1] is 78.4 µM.

For `Cc1cc(C)nc(NS(=O)(=O)c2ccc(N/C=C\C(=O)c3ccc4c(c3)Nc3ccccc3S4)cc2)n1`, the “inhibition (INH)” value against Aromatase is reported as 43.62%. The same molecule came in with an IC50 in the data set with T47D [1] of 50.7 µM.

`COc1cccc2c1C(=O)c1c(O)c3c(c(O)c1C2=O)C[C@@](O)(C(=O)CO)C[C@@H]3O[C@H]1C[C@H](N)[C@H](O)[C@H](C)O1` [DOXORUBICIN] came in with an IC50 in the data set on T47D [1] of 9.8 µM.

Take `Cc1ccnc(NS(=O)(=O)c2ccc(N/C=C\C(=O)c3ccc4c(c3)Nc3ccccc3S4)cc2)n1`: in the data set with T47D [1], the IC50 was found to be 73.6 µM.

For `O=C(/C=C\Nc1ccc(S(=O)(=O)Nc2ncccn2)cc1)c1ccc2c(c1)Nc1ccccc1S2`, at Aromatase, the “inhibition (INH)” value worked out at 30.82%. The molecule also gave an IC50 with T47D [1] of 61.3 µM.

As for `CC(=O)NS(=O)(=O)c1ccc(N/C=C\C(=O)c2ccc3c(c2)Nc2ccccc2S3)cc1`, the “inhibition (INH)” value on Aromatase was 40.52%. The molecule further had an IC50 with T47D [1] of 71.8 µM.

In the data set with T47D [1], `CN(C)/C=C\C(=O)c1ccc2c(c1)Nc1ccccc1S2` displayed an IC50 of 136 µM.

As to `O=C(/C=C\Nc1ccc(S(=O)(=O)Nc2ccccn2)cc1)c1ccc2c(c1)Nc1ccccc1S2`, on Aromatase, the half-maximal inhibitory concentration (IC50) is 6.7 µM and the “inhibition (INH)” value is on record as 68.86%. The same molecule showed an IC50 with T47D [1] of 8.8 µM.

As to `Cc1nnc(NS(=O)(=O)c2ccc(N/C=C\C(=O)c3ccc4c(c3)Nc3ccccc3S4)cc2)s1`, in the data set with T47D [1], the IC50 stood at 71.4 µM.

`Cc1noc(NS(=O)(=O)c2ccc(N/C=C\C(=O)c3ccc4c(c3)Nc3ccccc3S4)cc2)c1C` registered an IC50 in the data set on T47D [1] of 79.5 µM.

`NS(=O)(=O)c1ccc(N/C=C\C(=O)c2ccc3c(c2)Nc2ccccc2S3)cc1`: the “inhibition (INH)” value against Aromatase stood at 28.9%. For the same molecule, the IC50 with T47D [1] is 67.6 µM.
